Screens deposited in PubChem BioAssay by Sanford-Burnham Center for Chemical Genomics.
SENP8 block-1 – blocks human SENP8 cleavage of Nedd8 substrate | AID 602440 | recombinant SENP8, Nedd8 substrate fluorescence | Q96LD8 | 0.64% of 360,000 active | inhibition, % at 20 µM; in the data active = inhibition mostly above about 40%, no sharp cut-off; inactive = mostly below about 27%
SENP1 inh – blocks the human SENP1 SUMO protease catalytic domain; AID 624204; inhibition, % at 10 µM; 0.21% of 360,000 active; recombinant SENP1 catalytic domain, CyPet-SUMO1-YPet FRET cleavage;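 active = inhibition at least 30% at 10 µM, raw YFP signal under a set limit, fluorescence ratio 0.5 to 1.5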;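 also: 0% = enzyme with DMSO and 100% = no enzyme wells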
Target sequence (Q9P0U3 419-644 limits assumed): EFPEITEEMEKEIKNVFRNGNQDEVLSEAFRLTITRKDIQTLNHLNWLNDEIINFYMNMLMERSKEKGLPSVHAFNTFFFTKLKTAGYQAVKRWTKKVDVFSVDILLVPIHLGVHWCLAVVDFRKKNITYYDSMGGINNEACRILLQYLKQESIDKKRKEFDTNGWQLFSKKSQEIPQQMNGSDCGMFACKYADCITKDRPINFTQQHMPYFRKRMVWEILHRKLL
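Test system: recombinant human SENP1 catalytic domain, His6-tagged / Medium: pH 8 Tris buffer with EDTA, NaCl, BME, BSA, NP40, catalase / Also added: SUMO1 FRET substrate flanked by Cypet and Ypet, 25 nM / Times: 50 min reaction at room temperature / Signal: FRET, CFP and YFP emission / Control set: no-enzyme low control and enzyme-plus-DMSO high control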
SENP7 block – SENP7 protease inhibition | 1.5% of 330,000 active | AID 434973 | recombinant SENP7, Z-RLRGG-aminoluciferin luminescence, 40 min | inhibition, % at 5 µM | Q9BQF6;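 active = inhibition above about 50% at the single test dose, limit read from the data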;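 also: plate controls were DMSO with enzyme for no effect and no enzyme buffer wells for full effect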
SENP8 block-2 – SENP8 protease inhibition. purified SENP8, Z-RLRGG-aminoluciferin cleavage, luminescence. 1.2% of 330,000 active. AID 2540. inhibition, % at 10 µM; in the data active = inhibition above about 50%
SENP6 inh – blocks the human protease SENP6. 1.8% of 330,000 active. Recombinant SENP6 catalytic domain, aminoluciferin luminescence. inhibition, % at 10 µM;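 active = inhibition above about 50% at the single tested dose, limit read from the data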;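 also: plate controls were DMSO wells with enzyme for no effect and DMSO wells lacking enzyme for full effect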
SENP8 conf – human SENP8 inhibition, confirmed. shares compounds with SENP7 block. Recombinant SENP8, Z-RLRGG-aminoluciferin luminescence, 60 min. inhibition, % at 12.5 µM. 40% of 6,200 active;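 active = mean inhibition across replicates above about 50%, limit read from the data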
SENP6 conf – confirmation of human SENP6 protease inhibitors. shares compounds with SENP7 block. 58% of 6,200 active. inhibition, % at 12.5 µM. AID 488915. recombinant SENP6, Z-RLRGG-aminoluciferin luminescence
SENP7 conf – confirmation of human SENP7 protease inhibitors; inhibition, % at 12.5 µM; 69% of 6,200 active; recombinant SENP7, Z-RLRGG-aminoluciferin luminescence, 40 min; shares compounds with SENP7 block
Casp3 select – inhibits human caspase-3 in SENP selectivity test; shares compounds with SENP7 block; purified caspase-3, Z-DEVD-aminoluciferin luminescence, 60 min; inhibition, % at 12.5 µM; 60% of 6,200 active; AID 488918;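 active = mean inhibition above about 50%, limit read from the data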;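 also: plate controls were enzyme with DMSO for no effect and wells without caspase-3 for full effect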
Target sequence (P42574 28-227 limits assumed): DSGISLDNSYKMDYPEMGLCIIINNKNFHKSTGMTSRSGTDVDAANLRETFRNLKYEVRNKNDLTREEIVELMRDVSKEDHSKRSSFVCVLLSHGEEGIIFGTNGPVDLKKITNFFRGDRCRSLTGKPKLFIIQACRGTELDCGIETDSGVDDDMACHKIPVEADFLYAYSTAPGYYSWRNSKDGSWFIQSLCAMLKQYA
SENP luc ctr – counter-screen for SENP inhibitors: luminescence interference | 39% of 6,200 active | Pre-incubated SENP8/Z-RLRGG-aminoluciferin, luciferase luminescence interference | AID 488919 | inhibition, % at 12.5 µM | shares compounds with SENP7 block;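 active = mean inhibition above about 50% when retested at one dose, limit read from the data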;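 also: plate controls were DMSO wells with completed reaction for no effect and substrate without enzyme for full effect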
* hit, by the source's call. A selection: hits, their analogues and other compounds. The true share with any hit is near 2.5%.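 The calls were made as follows, unless noted: active = mean inhibition above about 50% in the one-dose retest (limit read from the data); inactive = the rest.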

Screening O=C(N/N=C/c1ccc(O)cc1)c1cccc(N/N=C/c2ccc(O)cc2)c1 returned SENP8 block-1 -32, SENP1 inh -2, SENP7 block 22, SENP8 block-2 15, SENP6 inh 52*, SENP8 conf 6, SENP6 conf -11, SENP7 conf 25, Casp3 select 25 and SENP luc ctr 32.
For O=C(Nc1ccc2c(c1)oc1ccccc12)c1ccc2c(c1)OCO2 the results were SENP8 block-1 -17, SENP1 inh 0, SENP7 block 61*, SENP8 block-2 10, SENP6 inh 26, SENP8 conf -6, SENP6 conf 7, SENP7 conf 7, Casp3 select 4 and SENP luc ctr 3.
COc1cccc(NC(=O)c2nnn(CCc3ccccc3)c2N)c1 was read as SENP8 block-1 2, SENP1 inh 1, SENP7 block 76*, SENP8 block-2 64*, SENP6 inh 72*, SENP8 conf 76*, SENP6 conf 75*, SENP7 conf 93*, Casp3 select 75* and SENP luc ctr 62*.
For O=C(/C=C\Nc1ccccc1Br)c1ccc2c(c1)OCO2 the results were SENP8 block-1 -20, SENP1 inh -37, SENP7 block 89*, SENP8 block-2 86*, SENP6 inh 87*, SENP8 conf 84*, SENP6 conf 93*, SENP7 conf 98*, Casp3 select 78* and SENP luc ctr 8.
Screening COc1cc(OC)cc(C(=O)OCC(=O)c2cc(C)n(CC3CCCO3)c2C)c1 (stereo not given) returned SENP8 block-1 0, SENP1 inh 0, SENP7 block 22, SENP8 block-2 48, SENP6 inh 68*, SENP8 conf 57*, SENP6 conf 49, SENP7 conf 79*, Casp3 select 53* and SENP luc ctr 3.
Screening COc1ccc(C)cc1Nc1nc(N)c2ccccc2n1 returned SENP8 block-1 -47, SENP1 inh -2, SENP7 block 2, SENP8 block-2 0 and SENP6 inh 10.
Cc1[nH]nc(SCC(=O)N2CCCCCC2)c1[N+](=O)[O-] was read as SENP8 block-1 14, SENP1 inh 3, SENP7 block 11, SENP8 block-2 52*, SENP6 inh -16, SENP8 conf 98*, SENP6 conf 100*, SENP7 conf 103*, Casp3 select 99* and SENP luc ctr 88*.
c1ccc(-c2cc3ccccc3cn2)cc1 was read as SENP8 block-1 -29, SENP1 inh -3, SENP7 block 91*, SENP8 block-2 82*, SENP6 inh 84*, SENP8 conf 65*, SENP6 conf 85*, SENP7 conf 96*, Casp3 select 77* and SENP luc ctr 39.
Screening CC(=O)c1c(C)[nH]c(C(=O)CN2C(=O)NC(C)(CCC(C)C)C2=O)c1C (stereo not given) returned SENP8 block-1 6, SENP1 inh -2, SENP7 block -6, SENP8 block-2 -6 and SENP6 inh -37.
`Clc1ccc2nc3c4ccccc4cnn3c2c1` gave SENP8 block-1 -356, SENP1 inh 2, SENP7 block 98*, SENP8 block-2 95*, SENP6 inh 99*, SENP8 conf 94*, SENP6 conf 94*, SENP7 conf 101*, Casp3 select 92* and SENP luc ctr 24.
COc1ccc(/C=N/N2CCOCC2)cc1COc1ccc(Cl)cc1 was read as SENP8 block-1 16, SENP1 inh 1, SENP7 block 1, SENP8 block-2 -2 and SENP6 inh -14.
O=C(/C=C/c1ccc(Cl)cc1Cl)NCc1ccncc1 was read as SENP8 block-1 7, SENP1 inh 2, SENP7 block -9, SENP8 block-2 -15 and SENP6 inh -29.
Screening NC(=O)c1ccc(-c2ncc(-c3ccccc3)o2)cc1 returned SENP8 block-1 -307, SENP1 inh 1, SENP7 block 52*, SENP8 block-2 14, SENP6 inh -35, SENP8 conf 27, SENP6 conf 52*, SENP7 conf 59*, Casp3 select 40 and SENP luc ctr 8.
Cn1c(=N)n(CC(=O)c2ccc(Cl)c(Cl)c2)c2ccccc21 was read as SENP8 block-1 9, SENP1 inh 3, SENP7 block 52*, SENP8 block-2 36, SENP6 inh 51*, SENP8 conf 37, SENP6 conf 27, SENP7 conf 19, Casp3 select 19 and SENP luc ctr 23.
For O=C(c1ccncc1)N1N=C(c2ccc(Cl)cc2)CC1c1ccccc1O (stereo not given) the results were SENP8 block-1 -20, SENP1 inh -76, SENP7 block -1, SENP8 block-2 2 and SENP6 inh 3.
`Clc1ccsc1-c1ccc2ccccc2n1` gave SENP8 block-1 -176, SENP1 inh -7, SENP7 block 81*, SENP8 block-2 67*, SENP6 inh 88*, SENP8 conf 12, SENP6 conf 78*, SENP7 conf 94*, Casp3 select 51* and SENP luc ctr 29.
`NC(=S)N=Nc1c(O)n(CCCl)c2ccccc12` gave SENP8 block-1 36, SENP1 inh 2, SENP7 block 4, SENP8 block-2 -5 and SENP6 inh -10.
Screening Cc1cccc(N=C2NC(=O)/C(=C\c3cccs3)S2)c1 returned SENP8 block-1 1, SENP1 inh 4, SENP7 block 1, SENP8 block-2 6 and SENP6 inh 49.
`CC(C)n1c(-c2ccc(N(C)C)cc2)nc2ccccc21` gave SENP8 block-1 -493, SENP1 inh 1, SENP7 block -10, SENP8 block-2 6 and SENP6 inh 10.
`Cn1cc([N+](=O)[O-])c(C(=O)N/N=C\c2c[nH]c3ccccc23)n1` gave SENP8 block-1 12, SENP1 inh -1, SENP7 block 7, SENP8 block-2 -2 and SENP6 inh -7.
CC(=O)Nc1ccc(NC(=O)c2ccccc2F)cc1 was read as SENP8 block-1 10, SENP1 inh 2, SENP7 block 1, SENP8 block-2 -3 and SENP6 inh 6.
For O=C(NCc1ccco1)c1ccccc1-c1nc(-c2ccc(F)cc2)no1 the results were SENP8 block-1 7, SENP1 inh -2, SENP7 block 0, SENP8 block-2 0 and SENP6 inh 3.
